# Experimental data: ChEMBL document CHEMBL1156888, “The first low microM SecA inhibitors” (Bioorg Med Chem, 2010)
# Activity calls are given as the source filed them. The calls are words filed in the database; no cut-off is given here.
# Columns and labels:
# [1] = tested on: Escherichia coli; experiment: Inhibition of Escherichia coli SecA N-terminal fragment EcN68 assessed as phosphate release at 100 uM by Malachite green assay
# Procedure, shortened: (§1)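 ATPase of truncated E. coli SecA N68 (lacks C-terminal regulatory domain), 2.25 µg per reaction, with 2 mM ATP in 50 mM Tris-HCl pH 7.6, 20 mM KCl, 20 mM NH4Cl, 1 mM DTT, 2 mM Mg(OAc)2, 10% DMSO. Run at 40 °C for 20 min, stopped with malachite green then citric acid, 40 min at room temperature, A660 read. Activity remaining expressed as percent of compound-free control. At least triplicate, SEM.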
# [2] = tested on: Escherichia coli; experiment: Inhibition of Escherichia coli SecA N-terminal fragment EcN68 assessed as phosphate release at 30 uM by Malachite green assay; procedure, shortened: as §1
# [3] = tested on: Escherichia coli; experiment: Inhibition of Escherichia coli SecA N-terminal fragment EcN68 assessed as phosphate release at 5 uM by Malachite green assay; procedure, shortened: as §1
# [4] = Inhibition of Escherichia coli SecA N-terminal fragment EcN68 assessed as phosphate release by Malachite green assay
# Procedure, shortened: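 Truncated SecA lacking the C-terminal regulatory domain (2.25 µg) in 50 µL with 2 mM ATP, 50 mM Tris-HCl pH 7.6, 20 mM KCl, 20 mM NH4Cl, 1 mM DTT, 2 mM Mg(OAc)2, 10% DMSO; 40 °C, 20 min. Stopped with malachite green then 34% citric acid; 40 min room temperature, A660. Percent remaining ATPase versus no-compound controls; at least triplicate.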
# [5] = Inhibition of Escherichia coli full length SecA assessed as phosphate release by Malachite green assay
# Procedure, shortened: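 Full-length SecA (5 µg) in 50 µL with 2 mM ATP, 50 mM Tris-HCl pH 7.6, 20 mM KCl, 20 mM NH4Cl, 1 mM DTT, 2 mM Mg(OAc)2, 10% DMSO; 40 °C, 40 min. Stopped with malachite green then 34% citric acid; 40 min room temperature, A660. Activity as percent of no-compound controls; at least triplicate.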
# [6] = tested on: Escherichia coli; experiment: Antimicrobial activity against wild type Escherichia coli MC4100 after 10 to 12 hrs; assay type: functional, organism-based
# Procedure, shortened: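 E. coli K-12 wild-type strain MC4100. Log-phase cells (OD600 ~0.5 to 1.0) diluted to OD600 0.05, compounds added from 100% DMSO stocks, final 5% DMSO. Cultured with shaking at 37 °C, 1050 rpm, for 10 to 12 h.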
# [7] = tested on: Escherichia coli; experiment: Antimicrobial activity against permeability mutant Escherichia coli NR698 after 10 to 12 hrs; assay type: functional, organism-based
# Procedure, shortened: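 Outer-membrane-permeable MC4100 imp4213 mutant; log-phase cells (OD600 ~0.5–1.0) diluted to OD600 0.05, compounds added from 100% DMSO stocks, cultures with 5% DMSO final, shaken at 37 °C, 1050 rpm, 10–12 h.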
SMILES,inhibition [1],inhibition [2],other results
Cc1onc(-c2c(Cl)cccc2Cl)c1C(=O)NCc1ccccc1Br,inactive,,
Cc1onc(-c2c(F)cccc2Cl)c1C(=O)Nc1ccc(Sc2ccccc2)nc1Sc1ccccc1,Active,,
O=[N+]([O-])c1cccc2oc(SCc3ccc(CSc4nc5c([N+](=O)[O-])cccc5o4)cc3)nc12,Active,,
COc1ccc(C2=NC(SCc3ccc(CSc4nc(-c5ccc(OC)cc5)c(C#N)c(=O)[nH]4)cc3)=NC(=O)C2C#N)cc1 (stereo not drawn),Active,Active,
CC(C)c1ccc(C2=NC(SCc3ccc(CSc4nc(-c5ccc(C(C)C)cc5)c(C#N)c(=O)[nH]4)cc3)=NC(=O)C2C#N)cc1 (stereo not drawn),Active,Active,inhibition [3]: Active
Cc1onc(-c2c(Cl)cccc2Cl)c1C(=O)Nc1ccc(F)c(Cl)c1,inactive,,
Cc1onc(-c2c(Cl)cccc2Cl)c1C(=O)NC1CCC(C)CC1 (stereo not drawn),inactive,,
Cc1onc(-c2c(Cl)cccc2Cl)c1C(=O)NCc1cccc(Br)c1,inactive,,
N#Cc1c(-c2cccc3ccccc23)nc(SCc2ccc(CSC3=NC(=O)C(C#N)C(c4cccc5ccccc45)=N3)cc2)[nH]c1=O (stereo not drawn),Active,Active,inhibition [3]: Active
N#Cc1c(-c2ccc(-c3ccccc3)cc2)nc(SCc2ccc(CSC3=NC(=O)C(C#N)C(c4ccc(-c5ccccc5)cc4)=N3)cc2)[nH]c1=O (stereo not drawn),Active,Active,IC50 [4]: 2 µM; inhibition [3]: Active; IC50 [5]: 50 µM; MIC [6]: inactive
Cc1ccccc1NC(=O)c1c(-c2c(Cl)cccc2Cl)noc1C,inactive,,IC50 [5]: 60 µM
CCc1ccc(C2=NC(SCc3ccc(CSc4nc(-c5ccc(CC)cc5)c(C#N)c(=O)[nH]4)cc3)=NC(=O)C2C#N)cc1 (stereo not drawn),Active,Active,inhibition [3]: Active
Cc1onc(-c2c(Cl)cccc2Cl)c1C(=O)N1CCCCC1,inactive,,
CCc1ccc(-c2nc(SCc3ccccc3)[nH]c(=O)c2C#N)cc1,,Active,
N#Cc1c(-c2cccc3ccccc23)nc(SCc2ccccc2)[nH]c1=O,,Active,
O=[N+]([O-])c1ccc2oc(SCc3ccc(CSc4nc5cc([N+](=O)[O-])ccc5o4)cc3)nc2c1,Active,,
CC(C)c1ccc(-c2nc(SCc3ccccc3)[nH]c(=O)c2C#N)cc1,,Active,
Cc1cccc(NC(=O)c2c(-c3c(Cl)cccc3Cl)noc2C)c1,inactive,,

SMILES,inhibition [1],inhibition [2],other results
Cc1ccc2oc(SCc3ccc(CSc4nc5cc(C)ccc5o4)cc3)nc2c1,Active,,
Cc1ccc(C2=NC(SCc3ccc(CSc4nc(-c5ccc(C)cc5)c(C#N)c(=O)[nH]4)cc3)=NC(=O)C2C#N)cc1 (stereo not drawn),Active,Active,inhibition [3]: Active
Cc1onc(-c2c(Cl)cccc2Cl)c1C(=O)Nc1ccccc1F,inactive,,
Clc1ccc2oc(SCc3ccc(CSc4nc5cc(Cl)ccc5o4)cc3)nc2c1,Active,,
Cc1onc(-c2c(Cl)cccc2Cl)c1C(=O)N1CCSCC1,inactive,,
c1ccc2oc(SCc3ccc(CSc4nc5ccccc5o4)cc3)nc2c1,Active,,
N#Cc1c(-c2ccc(-c3ccccc3)cc2)nc(SCc2ccccc2)[nH]c1=O,,Active,MIC [7]: Active; MIC [6]: inactive
Cc1cccc(C2=NC(SCc3ccc(CSc4nc(-c5cccc(C)c5)c(C#N)c(=O)[nH]4)cc3)=NC(=O)C2C#N)c1 (stereo not drawn),Active,Active,
Clc1ccc2nc(SCc3ccc(CSc4nc5ccc(Cl)cc5s4)cc3)sc2c1,Active,,
N#Cc1c(-c2ccc(Br)cc2)nc(SCc2ccc(CSC3=NC(=O)C(C#N)C(c4ccc(Br)cc4)=N3)cc2)[nH]c1=O (stereo not drawn),Active,Active,IC50 [4]: 2 µM; inhibition [3]: Active; IC50 [5]: 20 µM
Cc1onc(-c2c(Cl)cccc2Cl)c1C(=O)Nc1cccc(Cl)c1,inactive,,
Cc1onc(-c2c(Cl)cccc2Cl)c1C(=O)NC1CCCCC1,inactive,,
N#Cc1c(-c2ccccc2)nc(SCc2ccc(CSC3=NC(=O)C(C#N)C(c4ccccc4)=N3)cc2)[nH]c1=O (stereo not drawn),Active,Active,
Cc1onc(-c2c(Cl)cccc2Cl)c1C(=O)N1CCOCC1,inactive,,
N#Cc1c(-c2ccc(Br)cc2)nc(SCc2ccccc2)[nH]c1=O,,Active,
Cc1cc(NC(=O)c2c(-c3c(Cl)cccc3Cl)noc2C)ccc1Br,inactive,,
Cc1ccc(NC(=O)c2c(-c3c(Cl)cccc3Cl)noc2C)c(C)c1,inactive,,
